≈ marks a conversion by molar mass, not a printed value.
How the values were obtained:
Type in all cases: functional
Aspergillus fumigatus = assay: Antifungal activity against Aspergillus fumigatus ATCC 26934
Outline: (§1)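 Broth microdilution per CLSI M38-A2 in RPMI-1640 with MOPS at pH 7.0. Inoculum 1-5 × 10^3 CFU/mL, with twofold compound dilutions spanning 250-0.24 µg/ml (final DMSO <1%). Plates incubated at 35 °C, moist and dark, and read when the control fungus had grown. MIC is total growth inhibition. MFC comes from subculturing clear wells in duplicate onto SDA.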

Aspergillus flavus = assay: Antifungal activity against Aspergillus flavus ATCC 9170; outline: as §1
Nannizzia gypsea = assay: Antifungal activity against Microsporum gypseum C 115 2000
Outline: (§2)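 Dermatophytes tested by CLSI M38-A2 microdilution in MOPS-buffered RPMI-1640 at pH 7.0. Inoculum 1-5 × 10^3 CFU/mL; compounds 250 to 0.24 µg/ml in twofold steps, final DMSO <1%. Incubated at 28 °C in a moist, dark chamber and read according to control growth. MIC is the lowest concentration with complete inhibition. MFC is the lowest concentration with no growth after duplicate subculture on SDA.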

Trichophyton rubrum = assay: Antifungal activity against Trichophyton rubrum C 113 2000; outline: as §2
Cryptococcus neoformans = assay: Antifungal activity against Cryptococcus neoformans ATCC 32264
Outline: (§3)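 CLSI M27-A3 broth microdilution in RPMI-1640 buffered to pH 7.0 with MOPS. Inoculum 1-5 × 10^3 CFU/mL. Compound twofold dilutions from 250 to 0.24 µg/ml, final DMSO <1%. Incubated at 35 °C in a moist, dark chamber and read at 48 h. MIC is the lowest concentration giving total growth inhibition. For MFC, 5 µL from clear wells was plated in duplicate on SDA; MFC is the lowest concentration with no growth.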

Candida tropicalis = assay: Antifungal activity against Candida tropicalis C 131 2000; outline: as §3
Aspergillus niger = assay: Antifungal activity against Aspergillus niger ATCC 9029; outline: as §1
Candida albicans = assay: Antifungal activity against Candida albicans ATCC 10213; outline: as §3
Saccharomyces cerevisiae = assay: Antifungal activity against Saccharomyces cerevisiae ATCC 9763; outline: as §3
[1] = tested on: Trichophyton mentagrophytes; assay: Antifungal activity against Trichophyton mentagrophytes ATCC 9972; outline: as §2

SMILES | MFC (Aspergillus fumigatus) [µg/mL] | MIC (Aspergillus fumigatus) [µg/mL] | MFC (Aspergillus flavus) [µg/mL] | MIC (Aspergillus flavus) [µg/mL] | MFC (Nannizzia gypsea) [µg/mL] | MIC (Nannizzia gypsea) [µg/mL] | MFC (Trichophyton rubrum) [µg/mL] | MIC (Trichophyton rubrum) [µg/mL] | MFC (Cryptococcus neoformans) [µg/mL] | MIC (Cryptococcus neoformans) [µg/mL] | MFC (Candida tropicalis) [µg/mL] | MIC (Candida tropicalis) [µg/mL] | MFC (Aspergillus niger) [µg/mL] | MIC (Aspergillus niger) [µg/mL] | MFC (Candida albicans) [µg/mL] | MIC (Candida albicans) [µg/mL] | MFC (Saccharomyces cerevisiae) [µg/mL] | MIC (Saccharomyces cerevisiae) [µg/mL] | MFC [1] [µg/mL] | MIC [1] [µg/mL]
O=C1CCC(=O)N1CCCCc1ccccc1 | > 250 | > 250 | > 250 | > 250 | > 250 | > 250 | > 250 | > 250 | > 250 | > 250 | > 250 | > 250 | > 250 | > 250 | > 250 | > 250 | > 250 | > 250 | > 250 | > 250
CC1=CC(O)N(CCCCc2ccccc2)C1=O (configuration not stated) | > 250 | > 250 | > 250 | > 250 | > 250 | > 250 | > 250 | > 250 | > 250 | > 250 | > 250 | > 250 | > 250 | > 250 | > 250 | > 250 | > 250 | > 250 | > 250 | > 250
O=C1C=CC(O)N1CCCc1ccccc1 (configuration not stated) | 250 (≈ 1150 µM) | 125 (≈ 575 µM) | > 250 | 250 (≈ 1150 µM) | 125 (≈ 575 µM) | 62.5 (≈ 288 µM) | 250 (≈ 1150 µM) | 62.5 (≈ 288 µM) | > 250 | 62.5 (≈ 288 µM) | 250 (≈ 1150 µM) | 125 (≈ 575 µM) | > 250 | > 250 | > 250 | 62.5 (≈ 288 µM) | 125 (≈ 575 µM) | 62.5 (≈ 288 µM) | 62.5 (≈ 288 µM) | 31.2 (≈ 144 µM)
O=C1C=CC(O)N1c1ccccc1 (configuration not stated) | > 250 | > 250 | > 250 | > 250 | > 250 | > 250 | > 250 | > 250 | > 250 | 250 (≈ 1430 µM) | > 250 | > 250 | > 250 | > 250 | > 250 | > 250 | > 250 | > 250 | > 250 | > 250
O=C(O)/C=C\C(=O)NCCc1ccccc1 | > 250 | > 250 | > 250 | > 250 | > 250 | 250 (≈ 1140 µM) | > 250 | 250 (≈ 1140 µM) | > 250 | > 250 | > 250 | > 250 | > 250 | > 250 | > 250 | – | > 250 | > 250 | > 250 | > 250
CC1=CC(=O)N(CCCCc2ccccc2)C1O (configuration not stated) | > 250 | > 250 | > 250 | > 250 | > 250 | > 250 | > 250 | > 250 | > 250 | > 250 | > 250 | > 250 | > 250 | > 250 | > 250 | > 250 | > 250 | > 250 | > 250 | > 250
CC1=C(C)C(=O)N(CCCc2ccccc2)C1=O | > 250 | > 250 | > 250 | > 250 | 250 (≈ 1030 µM) | 125 (≈ 514 µM) | 250 (≈ 1030 µM) | 62.5 (≈ 257 µM) | 250 (≈ 1030 µM) | 125 (≈ 514 µM) | > 250 | > 250 | > 250 | > 250 | > 250 | > 250 | > 250 | > 250 | > 250 | 250 (≈ 1030 µM)
CC1=CC(O)N(c2ccccc2)C1=O (configuration not stated) | > 250 | > 250 | > 250 | > 250 | > 250 | > 250 | > 250 | > 250 | > 250 | > 250 | > 250 | > 250 | > 250 | > 250 | > 250 | > 250 | > 250 | > 250 | > 250 | > 250
O=C(O)/C=C\C(=O)NCCCc1ccccc1 | > 250 | > 250 | > 250 | > 250 | > 250 | 250 (≈ 1070 µM) | > 250 | 250 (≈ 1070 µM) | > 250 | > 250 | > 250 | > 250 | > 250 | > 250 | > 250 | – | > 250 | > 250 | > 250 | > 250
O=C1C(Cl)=C(Cl)C(=O)N1c1ccccc1 | > 250 | > 250 | > 250 | > 250 | > 250 | > 250 | > 250 | > 250 | > 250 | > 250 | > 250 | > 250 | > 250 | > 250 | > 250 | > 250 | > 250 | > 250 | > 250 | > 250
CC1=C(C)C(=O)N(CCc2ccccc2)C1=O | > 250 | > 250 | > 250 | > 250 | > 250 | 250 (≈ 1090 µM) | 250 (≈ 1090 µM) | 62.5 (≈ 273 µM) | > 250 | 250 (≈ 1090 µM) | > 250 | > 250 | > 250 | > 250 | > 250 | > 250 | > 250 | > 250 | > 250 | 250 (≈ 1090 µM)
O=C1C=CC(O)N1Cc1ccccc1 (configuration not stated) | > 250 | > 250 | > 250 | > 250 | > 250 | > 250 | > 250 | > 250 | > 250 | 250 (≈ 1320 µM) | > 250 | > 250 | > 250 | > 250 | > 250 | > 250 | > 250 | > 250 | > 250 | > 250
CC1=CC(=O)N(CCc2ccccc2)C1O (configuration not stated) | > 250 | > 250 | > 250 | > 250 | > 250 | > 250 | > 250 | > 250 | > 250 | > 250 | > 250 | > 250 | > 250 | > 250 | > 250 | > 250 | > 250 | > 250 | > 250 | > 250
CC1=CC(=O)N(Cc2ccccc2)C1O (configuration not stated) | > 250 | > 250 | > 250 | > 250 | > 250 | > 250 | > 250 | > 250 | > 250 | > 250 | > 250 | > 250 | > 250 | > 250 | > 250 | > 250 | > 250 | > 250 | > 250 | > 250
O=C1C(c2ccccc2)=C(c2ccccc2)C(=O)N1Cc1ccccc1 | > 250 | > 250 | > 250 | > 250 | > 250 | > 250 | > 250 | > 250 | > 250 | > 250 | > 250 | > 250 | > 250 | > 250 | > 250 | > 250 | > 250 | > 250 | > 250 | > 250
O=C(O)/C=C\C(=O)Nc1ccccc1 | > 250 | > 250 | > 250 | > 250 | > 250 | 125 (≈ 654 µM) | 250 (≈ 1310 µM) | 62.5 (≈ 327 µM) | > 250 | > 250 | > 250 | > 250 | > 250 | > 250 | > 250 | – | > 250 | 125 (≈ 654 µM) | > 250 | 250 (≈ 1310 µM)
CC1=C(C)C(=O)N(Cc2ccccc2)C1=O | > 250 | > 250 | > 250 | > 250 | 250 (≈ 1160 µM) | 125 (≈ 581 µM) | 125 (≈ 581 µM) | 62.5 (≈ 290 µM) | 250 (≈ 1160 µM) | 125 (≈ 581 µM) | > 250 | 125 (≈ 581 µM) | > 250 | > 250 | > 250 | 125 (≈ 581 µM) | > 250 | 250 (≈ 1160 µM) | 250 (≈ 1160 µM) | 125 (≈ 581 µM)

Source: ChEMBL document CHEMBL1772954, “Antifungal, cytotoxic and SAR studies of a series of N-alkyl, N-aryl and N-alkylphenyl-1,4-pyrrolediones and related compounds” (Bioorg Med Chem, 2011)
